ChEMBL document CHEMBL1132724 (J Med Chem, 1999)

Columns and labels:
Mus musculus [1] = organism: Mus musculus; experiment: (§1) Agonistic activity in Mouse Vas Deferens; type: functional, organism-based
Method in brief: (§2)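 Electrically stimulated (0.1 Hz, 0.4-ms pulses, 2-ms for MVD) guinea pig ileum myenteric plexus strips (male Hartley) or vas deferens (male ICR mice) in 37 °C oxygenated Krebs (Mg-free for MVD). […] Tissues checked against an initial DPDPE or PL-017 curve. Mean of 2-4 tissues.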

Cavia porcellus [2] = organism: Cavia porcellus; experiment: (§3) Agonistic activity in Guinea Pig Ileum; type: functional, organism-based; method in brief: as §2
Mu-type opioid receptor [3] = molecular target: T1, Mu-type opioid receptor (Rattus norvegicus, UniProt P33535); experiment: Ability to displace [3H]DAMGO radioligand from Opioid receptor mu 1
T1 sequence (P33535 whole entry): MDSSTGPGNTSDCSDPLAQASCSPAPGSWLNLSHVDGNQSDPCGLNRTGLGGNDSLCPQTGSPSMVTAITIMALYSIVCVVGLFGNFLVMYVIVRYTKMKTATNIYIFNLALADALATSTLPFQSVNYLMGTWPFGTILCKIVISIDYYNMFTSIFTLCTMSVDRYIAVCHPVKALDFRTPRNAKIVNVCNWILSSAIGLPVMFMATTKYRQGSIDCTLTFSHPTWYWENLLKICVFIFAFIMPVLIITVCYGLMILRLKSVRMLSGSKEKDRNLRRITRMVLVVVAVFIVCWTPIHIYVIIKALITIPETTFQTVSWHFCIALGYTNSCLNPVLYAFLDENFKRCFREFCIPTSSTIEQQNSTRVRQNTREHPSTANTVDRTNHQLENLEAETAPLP
Method in brief: (§4)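 Rat brain membranes prepared daily, homogenized in ice-cold 10 mM Tris-HCl pH 7.0, centrifuged twice at 30000g. [3H]DAMGO 2.0 nM, 2 h at 25 °C in 50 mM Tris-HCl pH 7.4 with protease inhibitors. Nonspecific binding: 20 μM levallorphan. 10 drug concentrations, run twice. IC50 converted to Ki by Cheng-Prusoff.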

[4] = molecular target: T2, Delta-type opioid receptor (Rattus norvegicus, UniProt P33533); experiment: Ability to displace [3H]DADLE radioligand from Opioid receptor delta 1
T2 sequence (P33533 whole entry): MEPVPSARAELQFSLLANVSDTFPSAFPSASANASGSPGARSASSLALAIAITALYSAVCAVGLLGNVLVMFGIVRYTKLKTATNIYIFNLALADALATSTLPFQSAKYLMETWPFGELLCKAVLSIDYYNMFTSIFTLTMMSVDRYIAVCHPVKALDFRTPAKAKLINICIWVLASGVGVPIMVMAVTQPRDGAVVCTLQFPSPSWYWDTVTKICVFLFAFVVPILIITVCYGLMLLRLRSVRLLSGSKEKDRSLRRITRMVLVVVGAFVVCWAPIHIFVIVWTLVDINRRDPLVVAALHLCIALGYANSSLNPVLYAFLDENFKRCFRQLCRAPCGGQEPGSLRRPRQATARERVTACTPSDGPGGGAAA
Method in brief: as §4, with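 “[3H]DADLE” for “[3H]DAMGO”, “with 100 mM choline chloride, 3 mM MnCl2, 100 nM DAMGO to block mu sites,” for “with”, “twice. Ki from” for “twice.”, “IC50” for “IC50 converted to Ki”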

[5] = molecular target: Opioid receptors; delta & kappa (Homo sapiens) (UniProt P41145+P41143); experiment: Selectivity Ratio of Ki of Kappa receptor/ Ki of Delta receptor; type: protein assay
Opioid receptors; delta & kappa (Homo sapiens), sequence (P41143 whole entry, looked up): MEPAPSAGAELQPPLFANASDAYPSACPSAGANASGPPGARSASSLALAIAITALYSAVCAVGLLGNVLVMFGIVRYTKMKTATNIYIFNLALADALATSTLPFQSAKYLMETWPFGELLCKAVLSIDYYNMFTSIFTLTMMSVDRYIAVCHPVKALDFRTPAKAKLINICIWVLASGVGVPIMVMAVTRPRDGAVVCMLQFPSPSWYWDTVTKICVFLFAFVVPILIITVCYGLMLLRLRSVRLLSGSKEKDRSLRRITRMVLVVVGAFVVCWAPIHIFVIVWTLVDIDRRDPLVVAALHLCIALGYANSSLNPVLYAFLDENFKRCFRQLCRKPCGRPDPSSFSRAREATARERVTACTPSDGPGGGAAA
Opioid receptors; delta & kappa (Homo sapiens), sequence (P41145 whole entry, looked up): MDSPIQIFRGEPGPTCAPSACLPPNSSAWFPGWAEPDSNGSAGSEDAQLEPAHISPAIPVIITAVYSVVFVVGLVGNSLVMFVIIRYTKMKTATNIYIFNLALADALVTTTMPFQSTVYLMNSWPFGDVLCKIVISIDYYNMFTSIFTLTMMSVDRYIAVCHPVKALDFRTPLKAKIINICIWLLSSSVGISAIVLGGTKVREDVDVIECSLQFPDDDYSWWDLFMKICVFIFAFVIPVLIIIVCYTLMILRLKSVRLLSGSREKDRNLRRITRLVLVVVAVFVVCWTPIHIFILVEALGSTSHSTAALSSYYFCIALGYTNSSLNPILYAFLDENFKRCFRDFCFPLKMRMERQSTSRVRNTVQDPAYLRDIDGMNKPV

[6] = molecular target: Opioid receptors; mu & delta (Homo sapiens) (UniProt P41143+P35372); experiment: Selectivity Ratio of Ki of Mu receptor/ Ki of Delta receptor; type: protein assay
Opioid receptors; mu & delta (Homo sapiens), sequence (P35372 whole entry, looked up): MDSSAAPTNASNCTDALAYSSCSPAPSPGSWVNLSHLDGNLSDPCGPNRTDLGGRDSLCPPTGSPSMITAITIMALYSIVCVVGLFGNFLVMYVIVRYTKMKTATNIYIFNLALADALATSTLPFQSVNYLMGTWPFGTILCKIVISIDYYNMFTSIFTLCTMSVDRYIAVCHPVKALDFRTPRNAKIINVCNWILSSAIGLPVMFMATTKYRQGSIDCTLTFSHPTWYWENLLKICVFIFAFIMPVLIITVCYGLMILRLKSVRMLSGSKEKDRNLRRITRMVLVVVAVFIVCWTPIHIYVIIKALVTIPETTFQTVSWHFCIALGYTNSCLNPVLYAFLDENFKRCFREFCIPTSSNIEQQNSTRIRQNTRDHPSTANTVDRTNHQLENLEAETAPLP
Opioid receptors; mu & delta (Homo sapiens), sequence (P41143 whole entry, looked up): as the sequence (P41143 whole entry, looked up) above

[7] = molecular target: T3, Kappa-type opioid receptor (Cavia porcellus, UniProt P41144); experiment: Ability to displace [3H]U-69593 radioligand from Opioid receptor kappa 1
T3 sequence (P41144 whole entry): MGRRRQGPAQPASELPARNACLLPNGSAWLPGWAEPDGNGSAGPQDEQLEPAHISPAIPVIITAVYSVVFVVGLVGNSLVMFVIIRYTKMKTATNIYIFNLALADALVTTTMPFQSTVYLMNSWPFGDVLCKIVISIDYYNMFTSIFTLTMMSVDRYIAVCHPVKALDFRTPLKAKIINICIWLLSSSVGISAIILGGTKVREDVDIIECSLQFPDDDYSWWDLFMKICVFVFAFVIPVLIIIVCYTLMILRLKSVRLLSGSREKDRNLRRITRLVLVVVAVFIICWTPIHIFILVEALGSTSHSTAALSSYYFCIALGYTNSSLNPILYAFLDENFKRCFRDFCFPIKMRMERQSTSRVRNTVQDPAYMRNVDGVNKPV
Method in brief: (§5)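 Guinea pig brain membranes prepared daily, homogenized in ice-cold 10 mM Tris-HCl pH 7.0, centrifuged twice at 30000g. [3H]U69,593 2.0 nM, 2 h at 25 °C in 50 mM Tris-HCl pH 7.4 with 1 μg/mL captopril and protease inhibitors. Nonspecific binding: 1 μM U69,593. 10 drug concentrations, run twice. Ki from IC50 by Cheng-Prusoff.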

Mus musculus [8] = organism: Mus musculus; experiment: as §1; type: functional; method in brief: as §2
[9] = molecular target: T3, Kappa-type opioid receptor; experiment: Ability to inhibit GTP-gamma-S binding to Opioid receptor kappa 1 of guinea pig caudate.
Method in brief: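 Guinea pig caudate membranes (10 μg) incubated 4 h with 0.05-0.1 nM [35S]GTP-γ-S in Tris buffer pH 7.7 with NaCl, MgCl2, EDTA, DTT, 100 µM GDP, 0.1% BSA. κ agonist U69,593 (500 nM or 10 μM) antagonised by ≥10 antagonist concentrations.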

Cavia porcellus [10] = organism: Cavia porcellus; experiment: as §3; type: functional; method in brief: as §2
Mu-type opioid receptor [11] = molecular target: Mu-type opioid receptor (Cavia porcellus, UniProt P97266); experiment: Ability to inhibit GTP-gamma-S binding to Opioid receptor mu 1 of guinea pig caudate.
Mu-type opioid receptor (Cavia porcellus, UniProt P97266), sequence (P97266 whole entry): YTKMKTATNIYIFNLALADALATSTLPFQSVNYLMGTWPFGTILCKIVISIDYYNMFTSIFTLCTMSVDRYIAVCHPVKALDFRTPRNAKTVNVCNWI
Method in brief: (§6)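 Antagonism of agonist-stimulated [35S]GTP-γ-S (0.05-0.1 nM) binding in guinea pig caudate membranes (10 μg). Buffer: 59 mM Tris pH 7.7, 100 mM NaCl, 1 mM EDTA, 1 mM DTT, 100 μM GDP, 0.1% BSA. Agonist 500 nM or 10 μM (DAMGO for mu, U69,593 for kappa), ≥10 antagonist concentrations, 4 h. Filtration and scintillation counting. Nonspecific binding: 10 μM GTP-γ-S. Triplicate, ≥3 experiments. Ki by curve fitting.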

[12] = molecular target: T3, Kappa-type opioid receptor; experiment: Binding affinity towards Opioid receptor kappa 1 by the displacement of [3H]U-69593 radioligand in guinea pig brain membranes; type: cell membranes, Membrane; method in brief: as §5
[13] = molecular target: T2, Delta-type opioid receptor; experiment: Binding affinity towards Opioid receptor delta 1 by the displacement of [3H]DADLE radioligand in rat brain membranes; type: cell membranes
Method in brief: as §4, with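 “[3H]DADLE” for “[3H]DAMGO”, “with 100 mM choline chloride, 3 mM MnCl2, 100 nM DAMGO to block mu sites,” for “with”, “twice. Ki from” for “twice.”, “IC50” for “IC50 converted to Ki”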

Mu-type opioid receptor [14] = molecular target: T1, Mu-type opioid receptor; experiment: Binding affinity towards Opioid receptor mu 1 by the displacement of [3H]DAMGO radioligand in rat brain membranes; type: cell membranes; method in brief: as §4
[15] = molecular target: T3, Kappa-type opioid receptor; experiment: Ability to inhibit GTP-gamma-S binding to Opioid receptor kappa 1 of guinea pig caudate; method in brief: as §6

| Structure (SMILES) | Ki (Mu-type opioid receptor [3]) [nM] | Ki [4] [nM] | Selectivity ratio [5] | Selectivity ratio [6] | Ki [7] [nM] | also measured |
| --- | --- | --- | --- | --- | --- | --- |
| C=CCN1C[C@H](C)N([C@H](c2ccc(C(=O)N(CC)CC)cc2)c2cccc(OC)c2)C[C@H]1C [SNC-80] | – | – | – | – | – | IC50 (Mus musculus [1]): 2.73 nM; IC50 (Cavia porcellus [2]): 5460 nM |
| COc1ccc2c(c1O)[C@]13CCN(C)[C@H](C2)[C@@H]1Cc1c([nH]c2ccccc12)C3 | 2820 | 94 | 72 | 30 | > 6800 | – |
| Oc1ccc2c3c1O[C@H]1c4[nH]c5ccccc5c4C[C@@]4(O)[C@@H](C2)N(CC2CC2)CC[C@]314 [NALTRINDOLE] | – | […] | – | – | – | Inhibition (Mus musculus [8]): <20%; Ki [9]: 8.85 nM; Inhibition (Cavia porcellus [10]): <20%; Ki (Mu-type opioid receptor [11]): 3.2 nM |
| CCN1CC[C@]23Cc4[nH]c5ccccc5c4C[C@H]2[C@H]1Cc1ccc(OC)c(O)c13 | 1350 | 515 | 7 | 3 | 3640 | – |
| COc1ccc2c(c1O)[C@]13CCN(CC4CC4)[C@H](C2)[C@]1(O)Cc1c([nH]c2ccccc12)C3 | 1850 | 21.8 | 145 | 85 | 3160 | – |
| CCN1CC[C@]23Cc4[nH]c5ccccc5c4C[C@@]2(O)[C@H]1Cc1ccc(OC)c(O)c13 | 797 | 684 | 8 | – | > 5300 | – |
| COc1ccc2c(c1O)[C@]13CCN(CC4CC4)[C@H](C2)[C@@H]1Cc1c([nH]c2ccccc12)C3 | – | – | – | – | – | Ki [12]: 7920 nM; Ki [13]: 7 nM; IC50 (Mus musculus [1]): 188 nM; IC50 (Cavia porcellus [2]): 532 nM; Ki (Mu-type opioid receptor [14]): 13300 nM; Ki [15]: > 1250 nM; Ki (Mu-type opioid receptor [11]): > 1250 nM |
| COc1ccc2c(c1O)[C@]13CCN(C)[C@H](C2)[C@]1(O)Cc1c([nH]c2ccccc12)C3 | 2850 | 218 | 31 | 13 | > 6700 | – |
